# Hits are enriched below; roughly 2.9% of the tested compounds scored in any of these assays.
# Cneo AK release – causes C. neoformans cell lysis; adenylate kinase release luminescence, 4 h; normalised: neutral wells 0, clomiphene wells 100; lysis activity, % at 15 µM; 0.2% of 360,000 active; AID 651654;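 active = mean lysis activity across replicates of at least 80%, whatever share of replicates individually reach that level; inactive = mean lysis activity below 80%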
#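 Material – Cryptococcus neoformans yeast cells · Quantity – 5 × 10^6 yeast cells/mL · Buffer or medium – YPD medium · Compound – single dose · Timing – 4 h static compound exposure, 37 °C, read 1 h post-reagent · Signal – adenylate kinase release luminescence · Read-out basis – lysis from increased AK signal · Benchmarks – Clomiphene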
# CDK5 inh – blocks human CDK5/p35 kinase activity. Recombinant CDK5/p35, ADP-Glo luminescence, 60 min. inhibition, % at 10 µM. AID 488839. Q00535+Q15078. 0.01% of 330,000 active;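 active = highest replicate inhibition of at least 50% and at least 75% of replicates reaching 50%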
# dFosB act – activators of mouse delta FosB homodimer; P13346; purified delta FosB, TAMRA-CDK5 oligo fluorescence polarization; percent of positive-control signal above neutral wells; activation, % at 25 µM; 0.99% of 340,000 active; AID 493131;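 active = mean activation above about 17%, with every replicate also reaching it, limit read from the data, passing the limit was not always enough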
# Target sequence (P13346 whole entry, looked up): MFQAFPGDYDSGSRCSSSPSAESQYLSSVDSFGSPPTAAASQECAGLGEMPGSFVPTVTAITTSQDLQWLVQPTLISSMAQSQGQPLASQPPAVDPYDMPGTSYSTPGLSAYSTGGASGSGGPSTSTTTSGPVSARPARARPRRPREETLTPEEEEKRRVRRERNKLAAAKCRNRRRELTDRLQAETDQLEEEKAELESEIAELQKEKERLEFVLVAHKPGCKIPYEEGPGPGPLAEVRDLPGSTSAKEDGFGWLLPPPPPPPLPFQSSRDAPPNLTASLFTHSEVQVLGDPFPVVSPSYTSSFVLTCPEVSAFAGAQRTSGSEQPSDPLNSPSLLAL
# INS-1E GSIS act – GLuc luminescence reporter in INS-1E cells, primary screen for activators of glucose-dependent secretion of insulin; 0.61% of 370,000 active; activation, % at 16.6 µM; INS-1E GLuc reporter insulin secretion, 2-3 h; AID 743287;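 active = lowest replicate activation of at least 40%, so every replicate reaches that level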
# HIV Env fusion – inhibitors of HIV Env-mediated cell fusion. HeLa-JRFL Env/CEM21 cell fusion, luciferase. inhibition, % at 12.3 µM. 1.1% of 360,000 active. AID 651610;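 active = mean replicate inhibition score of at least 50 and every replicate individually at or above 50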
# PAX8 inh HTS – inhibitors of PAX8 transcriptional activity in RMG-I cells; RMG-I TPO-luciferase reporter, SteadyGlo, 24 h; inhibition, % at 12.6 µM; 1.2% of 360,000 active; AID 652154;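 active = mean replicate inhibition at least 60% with every replicate also reaching 60%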;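 note: luciferase light reporting Pax8 driven TPO promoter activity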
# Numbers stand for hits; 0 = inactive; - = no result given; ! = not active in a repeat; [ ] = dose if it differs, or a comment.
SMILES,Cneo AK release,CDK5 inh,dFosB act,INS-1E GSIS act,HIV Env fusion,PAX8 inh HTS
CCOc1ccc(NC(=O)/C=C/c2ccc(OC)cc2)c([N+](=O)[O-])c1,0,0,0,0,0,0
O=[N+]([O-])c1c(Nc2cccc(O)c2)cc(Cl)c2nonc12,0,0,0,97,0,112
O=C(NCC[C@@H]1CC[C@H](NC(=O)C2CC2)[C@@H](CO)O1)c1ccc(F)cc1,0,-,-,0,0,-
C[C@H](NC(=O)c1nc[nH]c1C(=O)N[C@@H](Cc1ccccc1)C(=O)OC(C)(C)C)C(=O)OC(C)(C)C,0,0,0,0,0,0
CC(C)(C)c1ccc(C(=O)Nc2sc3c(c2C(=O)O)CCC3)cc1,-,0,0,0,80.9,80.2
COc1ccc(OC)c(Nc2nc(NCc3ccco3)c3ccccc3n2)c1,0,0,52.6,0,0,0
CCOC(=O)Nc1ccc2c(c1)N(C(=O)CCN1CCOCC1)c1ccccc1S2,0,0,0,0,0,0
CC(O)CNc1nc2ccccc2n1-c1ncnc2sc3c(c12)CCC3 (configuration not stated),0,0,0,-,60.3,-
CCNC(=O)C[C@H]1CC[C@@H](NC(=O)NC2CCCCC2)[C@H](CO)O1,97,-,-,0,0,0
Cc1ccccc1N1C(=O)c2ccccc2C1O (configuration not stated),0,0,0,0,0,0
O=C(C[C@@H]1CC[C@H](NC(=O)CC2CC2)[C@@H](CO)O1)NCC(F)(F)F,0,-,-,0,0,0
C[C@@H]1CN([C@H](C)CO)C(=O)c2c(c3ccccc3n2C)-c2ccccc2CO[C@@H]1CN(C)S(=O)(=O)c1cccc(F)c1,0,-,-,0,95[16.7 µM],0
COc1cccc(-c2cc(C(F)(F)F)nc(-n3cncn3)n2)c1,0,0,0,65,0,-
CC(C)NC(=O)N(C)C[C@@H]1Oc2ncc(-c3ccc(F)cc3)cc2C(=O)N([C@H](C)CO)C[C@@H]1C,0,-,-,0,0,-
CCOc1ccc(CCNC(=O)CCC(=O)c2cccs2)cc1OCC,0,0,0,95,0,0
COc1cc2c(cc1OC)-c1cc(NC3CCCCCCC3)nc(=O)n1CC2,0,0,0,-,-,-
CSc1nc2nccc(/C=C\c3ccccc3)n2n1,0,0,0,-,0,63
O=C(c1cccs1)c1coc2ccc(O)c(CN3CCOCC3)c12,0,0,0,65.4,0,-
COCC#Cc1ccc([C@@H]2[C@@H](CO)N3CCCCN(Cc4cncnc4)C[C@H]23)cc1,0,-,-,0,-,0
CC(=O)Nc1ccc2c(c1)C(=O)N(C)[C@@H]1CC[C@H](CC(=O)NCc3ccc4c(c3)OCO4)O[C@H]1CO2,0,-,-,0,0,0
C[C@@H]1CN([C@H](C)CO)S(=O)(=O)c2ccc(-c3cccc(F)c3)cc2O[C@@H]1CN(C)C(=O)c1cccc(F)c1,0,-,-,0,0,-
O=C(Nc1ccc(F)cc1)N1CC(=O)N2[C@H](CO)[C@H](c3ccc(-c4cccc(F)c4)cc3)[C@H]2C1,-,-,-,0,-,0
CCC(C)NC(=O)C1CCCN(S(=O)(=O)c2ccc3c(c2)CC(C)N3C(=O)C2CC2)C1 (configuration not stated),0,0,0,0,0,0
CC(C)Cc1nc2n[nH]c(N)c2c2c1COC(C)(C)C2,-,0,0,80,-,-
CSc1nc2ccccc2n1CC(=O)Nc1ccc(C)c(C)c1,-,0,0,0,-,0
SMILES,Cneo AK release,CDK5 inh,dFosB act,INS-1E GSIS act,HIV Env fusion,PAX8 inh HTS
C[C@@H]1CN([C@H](C)CO)C(=O)Cc2cc(NC(=O)C3CC3)ccc2O[C@H]1CN(C)Cc1ccncc1,0,-,-,0,0,0
CO[C@@H]1CN(C)C(=O)c2cc(NC(=O)c3cccc(F)c3)ccc2OC[C@H](C)N(CC2CC2)C[C@H]1C,0,-,-,0,-,0
CCOC(=O)C1CCCc2c1[nH]c1ccc(Cl)cc21 (configuration not stated),-,0,0,0,0,0
Cc1cc(C(F)F)n2ncc(C(=O)NCc3ccc(F)cc3)c2n1,-,0,0,44.1,0,0
O=C(C[C@H]1CC[C@H](NC(=O)c2ccccn2)[C@@H](CO)O1)NCc1cc(F)cc(F)c1,0,-,-,0,0,0
C[C@@H]1CCCCO[C@@H](CN(C)S(=O)(=O)c2ccccc2)[C@H](C)CN([C@H](C)CO)C(=O)c2cc(NS(=O)(=O)c3ccc(Cl)cc3)ccc2O1,0,-,-,0,0,66
CO[C@H]1CN(C)C(=O)c2cc(NC(=O)Cc3ccccc3)ccc2OC[C@H](C)N(C(C)=O)C[C@H]1C,0,-,-,0,0,0
Cc1ccnc(NS(=O)(=O)c2ccc(NC(=O)CCc3ccccc3)cc2)n1,0,0,0,41.9,0,0
OCCCN=C1CCCc2c1[nH]c1ccc(Cl)cc21,-,0,0,-,57,0
COc1ccc(CCNC(=O)N2c3ccccc3Sc3ccccc32)cc1,0,0,0,-,75,0
COc1ccc(CN(C(=O)Cc2c[nH]c3ccccc23)C(C(=O)NC2CCCCC2)c2ccc(C)o2)cc1 (configuration not stated),0,0,0,-,109,-
CCCC#Cc1cnc2c(c1)C(=O)N([C@H](C)CO)C[C@H](C)[C@H](CN(C)Cc1cccnc1)O2,0,-,-,0,0,-
CNC[C@@H]1Oc2ccc(NC(=O)Nc3ccc(C(F)(F)F)cc3)cc2CC(=O)N([C@@H](C)CO)C[C@H]1C,0,-,-,0,0,0
CCNC(=O)C[C@H]1CC[C@H](NC(=O)NC2CCCCC2)[C@@H](CO)O1,107,-,-,0,0,0
CCCNC(=O)Nc1ccc2c(c1)OC[C@@H](C)N(Cc1cccnc1)C[C@H](C)[C@@H](OC)CN(C)C2=O,0,-,-,0,0,0
COc1cccc(C2=CC(=O)CC(C)(C)C2)c1OC,0,0,0,0,0,0
COc1ccc(C(=O)Nc2nnc(SCC(=O)NC3CCCC3)s2)c(OC)c1,0,0,0,0,0,0
COc1ccc(CN(C)C[C@@H]2OCCCC[C@@H](C)Oc3ccc(NC(=O)CCC(F)(F)F)cc3C(=O)N([C@@H](C)CO)C[C@@H]2C)cc1,0,-,-,0,0,0
C[C@@H]1CN([C@@H](C)CO)C(=O)c2cc(NC(=O)Nc3ccc(C(F)(F)F)cc3)ccc2O[C@H]1CN(C)C(=O)Nc1ccc(C(F)(F)F)cc1,0,-,-,0,0,92
O=C(NNc1nc2ccccc2s1)Nc1ccc(Cl)c(Cl)c1,-,0,0,0,0,64
O=C(c1ccc(S(=O)(=O)Cc2cc(F)ccc2F)c([N+](=O)[O-])c1)N1CCCC1,0,0,0,76,0,0
O=C(CN1C(=O)NC2NC(=O)NC21)NN=C1CCCC1 (configuration not stated),-,0,0,0,-,83
CN1CCc2[nH]c3ccc(C(=O)NN)cc3c2C1,0,0,20,-,0,-
CO[C@@H]1CN(C)C(=O)c2cc(NS(=O)(=O)c3cn(C)cn3)ccc2OC[C@@H](C)N(Cc2ccc(C(F)(F)F)cc2)C[C@H]1C,0,-,-,0,88[16.7 µM],0
O=C(/C=C/c1ccccc1)CCN1CCOCC1,-,0,0,52.4,0,0
CO[C@H]1CN(C)C(=O)c2cc(NC(=O)NC3CCCCC3)ccc2OC[C@H](C)NC[C@@H]1C,0,-,-,0,-,0
